Mdm2 ligase inh = inhibitors of human Mdm2 E3 ubiquitin ligase | Q00987 | cell-based MDM2 ubiquitination luciferase reporter, 2 h; 0 = plate control, 100 = twice control, blank-subtracted | signal enhancement, % at 5 µM | 210,000 tested, 0.11% active | AID 1230;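 active means signal enhancement of 30% or more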;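 further: luminescence tracks abundance of the self-degrading MDM2-luciferase fusion protein; higher signal means inhibition of MDM2 E3 ligase activity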
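system = mammalian cells stably expressing self-ubiquitinating, self-degrading MDM2 E3–luciferase fusion | quantity = 2000 cells per well seeded | incubation = 4 h cell settling then 2 h compound exposure, 37 °C | signal = SteadyLite luminescence, 15 min reagent step | benchmarks = plate control and blank wells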
m-calpain inh = blocks pig calpain II enzyme activity; purified calpain II, fluorogenic peptide substrate, 30 min; inhibition, % at 16 µM; 220,000 tested, 0.37% active; AID 1236;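 active means inhibition above about 50%, limit read from the data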
Arbovirus anti = blocks arbovirus infection. inhibition, % at 10 µM. arbovirus infection cell-based antiviral screen. 200,000 tested, 0.37% active; in the data active means inhibition above about 30%
Cl transport mod = KCC2 (human) Cl- transport modulation; 190,000 tested, 2.2% active; Q9H2X9; B-score of Tl+ flux slope (higher = more flux/activation; lower = inhibition) at 10 µM; KCC2 cells, thallium flux FluoZin-2 fluorescence;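 active means thallium flux slope and its plate-corrected score both differing from the plate sample mean at a set confidence after two filtering rounds, in either direction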;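 further: slope of fluorescence scaled to starting intensity during 10 to 20 s after thallium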
PKD1 kinase inh = blocks activity of human protein kinase D1 | Q15139 | PKD1 kinase fluorescence polarization assay | inhibition, % (concentration not given with the values) | 200,000 tested, 0.056% active | AID 797; in the data active means inhibition above about 50%
Target sequence (Q15139 whole entry, looked up): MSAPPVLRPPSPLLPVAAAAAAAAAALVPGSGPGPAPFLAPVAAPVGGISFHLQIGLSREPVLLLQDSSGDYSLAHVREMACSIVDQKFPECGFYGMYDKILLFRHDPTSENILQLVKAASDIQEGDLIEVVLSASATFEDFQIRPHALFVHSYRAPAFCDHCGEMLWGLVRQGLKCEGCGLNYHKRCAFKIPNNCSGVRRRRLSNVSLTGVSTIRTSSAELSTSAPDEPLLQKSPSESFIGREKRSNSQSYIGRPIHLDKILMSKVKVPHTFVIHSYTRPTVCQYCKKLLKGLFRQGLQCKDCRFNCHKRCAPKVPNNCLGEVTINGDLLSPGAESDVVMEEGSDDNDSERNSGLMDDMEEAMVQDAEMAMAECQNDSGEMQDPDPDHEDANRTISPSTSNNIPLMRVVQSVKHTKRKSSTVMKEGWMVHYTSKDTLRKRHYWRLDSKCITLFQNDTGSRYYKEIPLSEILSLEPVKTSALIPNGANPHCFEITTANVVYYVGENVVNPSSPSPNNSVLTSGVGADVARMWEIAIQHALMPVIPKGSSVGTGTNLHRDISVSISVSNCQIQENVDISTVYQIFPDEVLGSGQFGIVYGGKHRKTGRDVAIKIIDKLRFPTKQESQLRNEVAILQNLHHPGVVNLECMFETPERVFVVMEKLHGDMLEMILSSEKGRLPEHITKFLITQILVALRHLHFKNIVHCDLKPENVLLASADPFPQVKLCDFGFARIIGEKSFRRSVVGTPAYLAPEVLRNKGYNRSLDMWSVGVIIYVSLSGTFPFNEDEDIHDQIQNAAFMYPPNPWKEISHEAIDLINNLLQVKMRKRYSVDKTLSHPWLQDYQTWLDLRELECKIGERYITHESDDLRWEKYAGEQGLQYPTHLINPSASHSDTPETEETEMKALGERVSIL
ROMK primary = modulates human ROMK potassium channel activity; P48048; Tet-inducible ROMK, thallium flux fluorescence; actives lie on both sides; B-score at 10 µM; 130,000 tested, 2% active; AID 1918;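 active means signal ratio slope over the read window, or its plate-corrected B-score, at least 3 SD from the plate mean, either direction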;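 further: B-score of the F/F0 ratio slope over 7 to 12 s after thallium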
ROMK retest = confirmation of human ROMK potassium channel modulators | ROMK thallium flux, fluorescence ratio; hits give low values | shares compounds with ROMK primary | 3,000 tested, 54% active | normalized thallium flux (F/F0 slope) at 10 µM;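 active means Flux at 10 µM at least 3 SD below or above vehicle control mean in one or both replicates; inconclusive means no clear call, values can overlap the other calls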
An asterisk follows results filed as active; ? = inconclusive; / = no result shown. Only some compounds are listed: those with a hit (about 3.7% of all), similar ones and a draw of the others.

SMILES	Mdm2 ligase inh	m-calpain inh	Arbovirus anti	Cl transport mod	PKD1 kinase inh	ROMK primary	ROMK retest
O=C(Cc1cn(Cc2cccc(Cl)c2)c2ccccc12)N1CCCC1	7	52*	-19	0.032	0	-3.2*	0.059*
N=c1c2c(-c3ccccc3)c(-c3ccccc3)n(Cc3ccccc3)c2ncn1CCO	-9	-40	-31	0.14	-15	/	/
Cc1ccc(-n2cnc3sc(C)c(C)c3c2=O)cc1	-2	8	-7	0.54	11	-0.74	/
CC(=O)c1c(C)nc(-c2cccc([N+](=O)[O-])c2)n1O	-18	7	10	1	-2	-4.7*	0.063*
CCCOc1ccc(C(=O)NNC(=S)NC(C)=O)cc1	-22	19	-24	3.6	3	/	/
CCOc1cccc(-c2cc(C(=O)N3N=C(C)CC3(O)C(F)F)c3ccccc3n2)c1 (stereo unspecified)	-5	19	0	-0.9	1	0.0025	/
COC(=O)N/N=C/c1cn(Cc2ccccc2F)c2ccccc12	11	-16	/	-0.35	/	-3.4*	0.059*
CCCc1ccccc1OCCNC(C)=O	-1	-7	-4	1.4	-1	0.73	/
Oc1ccc(/C=N/NC(=S)Nc2cccnc2)c(O)c1O	/	15	/	0.36	/	/	/
Cc1ccc(N/C(N)=N/c2nc(CSc3nnc(C)s3)cc(=O)[nH]2)c(C)c1	-20	14	-9	0.85	-9	6.3*	0.086
O=C(NC(=S)Nc1ccc2ncccc2c1)c1ccccc1	-7	-7	-8	0.66	-2	0.53	/
CCCCC[C@H](O)/C=C/C1=C(CCCCCCC(=O)O)C(=O)CC1	/	-8	8	-2.6	4	/	0.081
N/C(=N\OC(=O)c1ccc(Cl)c([N+](=O)[O-])c1)c1ccccn1	-7	32	12	0.12	-5	-3.8*	0.079
CN(C)CCn1c(=S)[nH]c2ccccc2c1=O	-11	-25	8	0.17	-2	-1.1	/
Cc1ccc2c(c1)C(=O)CC(O)(C(F)F)O2 (stereo unspecified)	1	6	/	0.011	/	/	0.093
Cc1oc(-c2ccccc2F)nc1CN1CCC(C(=O)NCCC2=CCCCC2)CC1	-6	-6	-7	-0.92	6	-5.4*	0.056*
Cc1ccc(C#CC[N+]2(CC#Cc3ccc(C)cc3)CCCCC2)cc1	/	-30	-5	-0.48	-2	-5.1*	0.056*
CCOC(=O)C1=C(C)NC(SC)=C(C#N)C1CC(C)C (stereo unspecified)	-2	30	/	-0.2	/	2.5*	0.08
Cc1c(C(=O)Nc2ccncc2)oc2ccccc12	-5	7	1	-0.27	-3	/	0.074
Cc1ccc(CSc2nc3ccccc3cc2C=O)cc1	-15	21	-31	-1.5	3	/	0.1*
Cc1ccc(N=Cc2c(O)n(-c3cc(Cl)ccc3N3CCOCC3)c(=O)c3ccccc23)cc1C	-9	-29	4	-0.081	3	-0.19	/
O=C(CSc1nc2ccccc2s1)N1CCN(C(=O)c2ccco2)CC1	-9	-2	4	-0.016	-9	/	/
COc1cc(CNCCN2CCOCC2)ccc1OCc1ccc(Cl)cc1Cl	-2	-18	-24	0.083	0	/	0.055*
CCC(=O)NC(=S)NNC(=O)c1ccccc1[N+](=O)[O-]	-4	-17	4	-0.87	-13	0.056	/
Cc1ccc(-c2csc(NC(=O)Cc3ccc(F)cc3)n2)o1	-11	-86	-8	1.4	0	4.9*	0.073
SMILES	Mdm2 ligase inh	m-calpain inh	Arbovirus anti	Cl transport mod	PKD1 kinase inh	ROMK primary	ROMK retest
O=[N+]([O-])c1ccc2c(c1)nc1n2CCN(c2ccccc2)C1	/	11	/	0.35	/	/	0.072
CCOC(=O)C1=NN(C(=O)Cc2ccccc2)C(O)(C(C)(C)C)C1 (stereo unspecified)	5	-14	1	0.37	-5	-13*	0.077
O=S(=O)(NNc1nccc(C(F)(F)F)n1)c1cccc(Cl)c1Cl	-12	-10	/	0.021	/	/	/
COc1ccc(-c2nnc3ccc(SCC(=O)NCC4CCCO4)nn23)cc1 (stereo unspecified)	-3	-57	5	0.48	-7	-6.1*	0.07
COc1ccc(OC)c(C2C(C(=O)c3ccccc3)=C(C)Nc3nc4ccccc4n32)c1 (stereo unspecified)	/	-6	-11	0.014	-15	2.5*	0.068*
CC(C)(C)NC(=O)CN(C(=O)CSc1nnc(COc2ccccc2)o1)c1cccc(F)c1	-27	14	-11	-2.7	-4	-2.7*	?
Cc1ccnc(NC(=O)Nc2ccc3c(c2)OCO3)c1	5	-16	-9	0.85	-8	-0.3	/
Cc1cc(SCC(=O)NN)c2cc(Br)ccc2n1	-14	-17	/	-0.15	/	0.67	/
CC(C)(C)N/N=C1\CC(c2ccccc2)Oc2ccccc21 (stereo unspecified)	-10	24	6	1.4	-1	0.03	/
O=C(O)c1ccc2c3c(cccc13)C(=O)N(c1ccccc1)C2=O	-12	-44	-3	1	-6	0.074	/
COc1ccc(/C(C)=N/NC(=O)CNC(=O)C2COc3ccccc3O2)c(OC)c1 (stereo unspecified)	-21	14	/	-0.43	/	-0.61	/
COC(=O)c1cnn(-c2ccccc2)c1C(OC)OC	-6	29	/	0.32	/	/	0.075
COc1ccc(Cn2nnnc2C(c2ccccc2)N2CCN(C3CCCC3)CC2)cc1 (stereo unspecified)	9	3	1	-0.13	-8	/	/
Cc1ccccc1Cc1c(C)nc2c(C(=O)NCc3ccc4c(c3)OCO4)cnn2c1C	-18	-18	1	-0.072	-3	/	/
CCCCCCNC(=O)N[C@H](C(=O)NCCC[C@H]1CN2C(=NC[C@H]2C)N1CCC(c1ccccc1)c1ccccc1)C(C)O (stereo partly specified)	17	-15	/	-0.012	/	/	0.061*
COc1ccc(N(CC(=O)NN=C2CCCC2)S(=O)(=O)c2ccccc2)cc1	-10	-25	0	-0.67	9	1.8*	0.088
CC(=O)O/N=C1\C(=O)N(Cc2ccc(C)cc2)c2ccccc21	-7	58*	1	-0.34	-3	-5.2*	0.063*
CCOC(=O)C(C)CC(C)C(=O)N1CCOCCN(C(=O)C(C)CC(C)C(=O)OCC)CCOCC1 (stereo unspecified)	-10	-22	7	0.31	-9	/	0.091
CC1(C)NC(=O)N(CC(O)COc2ccc(-c3ccc(C#N)cc3)cc2)C1=O (stereo unspecified)	-9	-101	11	/	3	19*	0.077
O=C(CSc1nnc(Cc2cccs2)n1Cc1ccco1)Nc1ccc(Br)cc1	-20	9	-43	-0.51	1	-2.9*	?
O=C(NCC1CCCO1)c1ccc2c(=O)n(-c3ccccc3)c(=S)[nH]c2c1 (stereo unspecified)	-15	-6	3	0.15	-9	0.3	/
